# Measured values taken from ChEMBL document CHEMBL1140750, “Dynamic combinatorial mass spectrometry leads to metallo-beta-lactamase inhibitors” (J Med Chem, 2008).
# Assay: Inhibition of Bacillus cereus metallo-beta-lactamase BcII by dynamic combinatorial mass spectrometry
# Summary of the method: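 BcII enzyme was preincubated with inhibitor at room temperature in 20 mM HEPES pH 7.0 with 20 µg/mL BSA; inhibitors came from 10 mM DMSO stocks. Imipenem substrate was then added at 20–200 µM, with at least two inhibitor concentrations plus a no-inhibitor control. Hydrolysis was followed by absorbance at 300 or 482 nm at 30 °C. Ki was derived from initial rates by Hanes linearization.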
row,Structure (SMILES),Ki [µM]
1,CC(C)(C)c1ccc(C(=O)N[C@H](CS)C(=O)O)cc1,8.4
2,CC(=O)Nc1ccc(C(=O)N[C@H](CS)C(=O)O)cc1,13.5
3,O=C(O)C(S)C(S)C(=O)O (stereo not given),125
4,"O=C(CCc1ccccc1)NC(CS)C(=O)O (single isomer, unassigned; 9e)",44

# Continued, values first:
row,Ki [µM],Structure (SMILES)
1,53,"O=C(Cc1ccccc1)NC(CS)C(=O)O (single isomer, unassigned; 9d)"
2,0.74,"O=C(NC(CS)C(=O)O)c1ccccc1 (single isomer, unassigned; 9b)"
3,154,"O=C(Cc1ccccc1)NC(CS)C(=O)O (single isomer, unassigned; 9c)"
4,73,"O=C(CCc1ccccc1)NC(CS)C(=O)O (single isomer, unassigned; 9f)"
5,28,"O=C(NC(CS)C(=O)O)c1ccccc1 (single isomer, unassigned; 9a)"

# Assay: Inhibition of metallo-beta-lactamase IMP1
row,Structure (SMILES),IC50 [µM]
1,O=C(O)CCS [MERCAPTOPROPIONIC ACID],170
